Bioassay records as filed in PubChem.
Sampled rows, rich in hits. Any-hit rate of the full collection: about 2.5%.
ABHD4 inh: ABHD4 inhibitors, primary screen, biochemical, fluorescence polarization, mouse | actives 0.54% (n = 370,000) | inhibition, % at 8.92 µM | AID 720543, 2013 | (Lyso)-N-acylphosphatidylethanolamine lipase (Mus musculus), Q8VD66 | purified mABHD4, FP-Rh probe fluorescence polarization;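 active means inhibition exceeding the mean over every tested compound plus 3 SD, cut at about 30% in these data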;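 further: 0% = plate median of compound wells and 100% = S159A mutant with DMSO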
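Test system: mABHD4 protein | Buffer or medium: HEPES pH 7.0 buffer, 150 mM NaCl, 0.01% Pluronic F-127 | Probe or stimulus: FP-Rh fluorescent activity-based probe, added after compound pre-incubation | Timing: Pre-incubation 45 min, probe exposure 60 min, at 25 °C | Technique: Fluorescence polarization, excitation 525 nm, emission 598 nm, BODIPY TMR filters | Repeats: Single well per compound (singlicate)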
SIAE inh: human SIAE inhibitors, primary screen, biochemical, fluorescence polarization, FP-Rh probe, 1536-well HTS; Sialate O-acetylesterase (Homo sapiens), Q9HAT2; SIAE FP-Rh probe binding; inhibition, % at 9.66 µM; actives 0.69% (n = 370,000); AID 1053197, 2014;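 active means inhibition above a cutoff: mean of compounds within the control limits plus 3 SD of those, cut at about 17% in these data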;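 further: 0% = plate median of compound wells and 100% = probe without SIAE protein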
Target sequence (Q9HAT2 whole entry, looked up): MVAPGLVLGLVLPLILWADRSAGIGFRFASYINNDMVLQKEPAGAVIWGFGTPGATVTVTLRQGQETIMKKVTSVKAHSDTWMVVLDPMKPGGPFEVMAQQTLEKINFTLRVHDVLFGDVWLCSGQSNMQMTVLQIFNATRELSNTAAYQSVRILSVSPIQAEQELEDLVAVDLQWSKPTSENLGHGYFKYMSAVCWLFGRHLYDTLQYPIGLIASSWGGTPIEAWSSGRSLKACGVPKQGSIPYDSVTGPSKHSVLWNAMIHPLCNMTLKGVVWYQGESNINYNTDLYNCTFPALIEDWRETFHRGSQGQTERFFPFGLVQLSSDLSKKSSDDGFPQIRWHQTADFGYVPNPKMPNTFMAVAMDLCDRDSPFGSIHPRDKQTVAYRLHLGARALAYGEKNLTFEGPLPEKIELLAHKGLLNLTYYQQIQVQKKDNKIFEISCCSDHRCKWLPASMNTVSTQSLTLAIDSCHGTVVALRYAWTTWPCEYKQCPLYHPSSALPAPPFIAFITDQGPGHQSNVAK
TCR-CD3 inh: inhibitors of human TCR-CD3 interaction, primary screen, biochemical, fluorescence, TAMRA-labeled TCR probe | T-cell receptor (TCR) | inhibition, % at 9.4 µM | actives 0.37% (n = 360,000); in the data active means inhibition above about 19%;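 further: recombinant mutant TCR 2C K166C tagged with TAMRA read by polarization; 0% = receptor in buffer alone and 100% = receptor with positive control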
HTRA1 inh: HTRA1 serine protease inhibitors, primary screen, biochemical, fluorescence polarization, HTS | recombinant HTRA1, FP-rhodamine activity-based probe | inhibition, % at 5.96 µM | AID 504803, 2011 | actives 0.5% (n = 340,000); in the data active means inhibition above about 36%;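 further: 0% = enzyme with DMSO and 100% = wells lacking enzyme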
rCAG binder: binders of r(CAG) RNA repeats, primary screen, biochemical, fluorescence; r(CAG) RNA repeat, TO-PRO-1 dye displacement fluorescence; inhibition, % at 3 µM; actives 1.3% (n = 370,000); AID 651821, 2012;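 active means inhibition above the plate cutoff, the mean of all test compounds on that plate plus 3 SD, cut at about 35% in these data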;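 further: 0% = DMSO alone and 100% = 100 µM mitoxantrone as full dye displacement; higher means more dye released from RNA so lower well fluorescence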
rCAG binder conf: small molecules binding CAG repeat RNA – biochemical, fluorescence, confirmation. shares compounds with rCAG binder. AID 652065, 2013. actives 70% (n = 4,300). inhibition, % at 3 µM. r(CAG) RNA repeat, TO-PRO-1 dye displacement fluorescence;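 active means inhibition above a per-plate cutoff, the mean inhibition of sample wells plus 3 SD, cut at about 35% in these data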;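 further: loss of TO-PRO-1 fluorescence as compound displaces dye from 1x1 AA loop RNA; 0% = DMSO only wells and 100% = 100 µM mitoxantrone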
DNA CAG counter: displacement of TO-PRO-1 from CAG DNA duplex, counter-screen for rCAG RNA repeat binder project, biochemical, fluorescence, TO-PRO-1 dye, d(CAG) DNA oligo | actives 94% (n = 4,300) | inhibition, % at 3 µM | d(CAG) DNA oligo TO-PRO-1 dye displacement | AID 652068, 2013 | shares compounds with rCAG binder;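 active means inhibition above its plate's cutoff, the mean test-well inhibition plus 3 SD, cut at about 4.8% in these data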;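 further: 0% = DNA dye mix with DMSO and 100% = 100 µM mitoxantrone; hits displace the dye from DNA and so lower well fluorescence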
dCAG dye DR: inhibitors of DNA CAG/GTC TO-PRO-1 complex, dose response, counter-screen for rCAG RNA repeat binder project, biochemical, fluorescence, TO-PRO-1 dye | shares compounds with rCAG binder | DNA CAG/GTC duplex TO-PRO-1 dye displacement fluorescence | IC50, µM | actives 20% (n = 250); in the data active means IC50 below about 10 µM
* = called active by the depositor; i = inactive; . = no result shown.

SMILES	ABHD4 inh	SIAE inh	TCR-CD3 inh	HTRA1 inh	rCAG binder	rCAG binder conf	DNA CAG counter	others
O=C(Cn1cc(-c2ccccn2)nn1)NS(=O)(=O)c1cccc(OC(F)F)c1	7	2	6	.	0	.	.
O=C(Cc1cccs1)Nc1nc2c(ccc3ccccc32)s1	-42	-9	2	-73	16	.	.
CC(=O)c1sc(Nc2nc3ccc(F)cc3s2)nc1C	22	6	1	-6	36*	28	8.0*
Cc1ccc(Nc2nc(-c3ccccc3)cs2)nc1	18	4	4	-6	47*	4	1
Cc1cccc(OCCCC(=O)Nc2ccc(S(=O)(=O)Nc3onc(C)c3C)cc2)c1C	2	-1	9	0	59*	32	8.5*
CCN(CC)c1ccc(/C=C2/C(=O)c3ccc(C(=O)O)cc3C2=O)cc1	-48	-104	-27	0	55*	82*	48*
COc1ccccc1/C=C1\SC(=S)N(NS(=O)(=O)c2ccc(C)cc2)C1=O	1	-11	3	-25	78*	69*	33*
Cc1ccc(OCC(=O)Nc2nnc(S(=O)(=O)N3CCC(C)CC3)s2)cc1	-7	0	0	-6	42*	53*	23*
Cc1cc(N/N=C/c2ccc(F)cc2)nc(NCc2ccccc2)n1	7	0	-3	.	2	.	.
Cc1ccc(S(=O)(=O)N2[C@@H](c3ccc(Cl)cc3)C(C(=O)O)=CC[C@H]2c2ccc(Cl)c(Cl)c2)cc1	-3	-13	9	-126	86*	86*	59*
CCCCOc1ccc(S(=O)(=O)NC(=O)C2(C)CCN2C(=O)CCc2ccccc2)cc1 (stereo unspecified)	2	10	3	.	39*	32	7.2*
COc1ccc(-n2c(COc3ccc(C)cc3)nnc2SCC(=O)Nc2ccc(S(=O)(=O)Nc3cc(C)nc(C)n3)cc2)cc1	-7	-5	.	.	51*	44*	14*
CCCc1cc2c(OC(=O)CC)c(-c3ccc(C(=O)OCC)o3)c(=O)oc2cc1OC	14	-2	-9	-6	38*	33	6.8*
O=C(O)c1cc(-c2cccc(Cl)c2)nc2nc(N3CCCCC3)sc12	-15	-15	-4	-28	46*	47*	12*	dCAG dye DR=i
CC(CCC(=O)NN)C1CCC2C3CCC4CC(O)CCC4(C)C3CCC12C (stereo unspecified)	5	-11	4	-21	5	.	.
O=C(O)c1cccc(S(=O)(=O)Nc2ccc(Oc3ccccc3)cc2)c1	-7	-2	6	-5	24	.	.
O=C(CCc1ccccc1)NNC(=O)c1ccccc1C(=O)O	7	-2	8	8	0	.	.
O=C(NCCOc1ccccc1)C1CCN(C(=O)Nc2ccccc2)CC1	-6	5	2	-9	4	.	.
O=C(Cc1ccccc1)N[C@@H](Cc1ccccc1)C(=O)O	-4	1	-1	-6	5	.	.
CCN(CC)C(=O)c1cn(-c2ccccc2)nc1-c1ccc2c(c1)OCCO2	-1	0	-2	-17	-5	.	.
O=C(Nc1ccc(Cl)c(S(=O)(=O)Nc2ccccc2Cl)c1)c1cccs1	-67	-64	8	-42	48*	29	11*
CCCc1nc2ccccc2c(C(=O)OCC(=O)NCc2ccco2)c1CC	-2	-7	-7	-12	-3	.	.
COc1ccc(C=NNc2ccc([N+](=O)[O-])cc2S(=O)(=O)Nc2ccccc2C(=O)O)cc1OC	-2	-14	3	-70	90*	94*	75*
C[C@@H]1CN([C@@H](C)CO)S(=O)(=O)c2ccc(/C=C/c3ccccc3)cc2O[C@@H]1CN(C)Cc1ccc(C(=O)O)cc1	-15	0	-4	-26	60*	66*	25*
CN1CCC(=C(c2ccccc2)c2ccc(Br)cc2)CC1	4	-4	3	-1	-2	.	.
SMILES	ABHD4 inh	SIAE inh	TCR-CD3 inh	HTRA1 inh	rCAG binder	rCAG binder conf	DNA CAG counter	others
Cc1ccc(-c2cc(-c3ccccc3[N+](=O)[O-])[nH]n2)c(O)c1	-8	-3	-7	-25	13	.	.
O=C(NC(NC(=S)Nc1c(Cl)cccc1Cl)C(Cl)(Cl)Cl)c1cccc([N+](=O)[O-])c1 (stereo unspecified)	-5	-174	9	-68	47*	36*	16*
Cc1nc(-c2ccccc2)sc1C(=O)NS(=O)(=O)c1ccc(CN2CCN(c3ccccc3)CC2)cc1	-18	-2	-5	.	83*	81*	45*
O=C(CNC(=O)c1ccc(Cl)cc1Cl)OCc1nnc(-c2ccccc2)o1	0	8	5	0	-3	.	.
COc1ccc2nc(N/C(=N/S(=O)(=O)c3cccs3)c3ccccc3Cl)sc2c1	-5	4	6	-10	48*	41*	13*
CCc1nnc(NS(=O)(=O)c2ccc(NCc3cc(Cl)cc(Cl)c3O)cc2)s1	-23	10	1	-11	70*	37*	9.5*
Cc1cccc(Nc2nnc(SCC(O)=C(C#N)c3nc4ccccc4[nH]3)s2)c1	4	-14	-7	12	42*	48*	24*
O=C(O)c1cccc(S(=O)(=O)Nc2ccc3oc(=O)sc3c2)c1	18	0	4	8	42*	7	2
CC(C)N(Cc1cc2ccccc2[nH]c1=O)C(=O)c1ccco1	4	3	0	1	-2	.	.
O=C1NN(c2ccccc2)C(=O)/C1=C\c1cccc(OC(=O)c2cccs2)c1	16	8	2	4	37*	68*	28*
O=C1CC(c2ccccc2)=NN1c1ccccc1	15	4	-4	6	53*	7	4.8*
O=C(O)c1cccc(N/N=C/c2ccc(-c3ccccc3)cc2)c1	8	4	2	-26	33	.	.
